UPR XBP1 act: activators of adaptive arm of unfolded protein response (XBP1); CHO-XBP1 luciferase reporter, IRE1-XBP1 UPR activation, luminescence; percent of tunicamycin response, DMSO as zero; 0.33% of 330,000 active; AID 463104; activation, % at 20 µM;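 active means versus positive control, 20 µM dose yields 30% or more activation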
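Assay system: CHO-XBP1 luciferase reporter cells; Schedule: 6 h treatment, 37 °C; Detection: glow luminescence from Steady-Glo reagent; Benchmarks: high control tunicamycin 10 µg/mL final, low control DMSO vehicle only.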
Lmaj promast: reduces viability of Leishmania major promastigotes; resazurin fluorescence viability; inhibition, % at 10 µM; 9% of 200,000 active; in the data active means inhibition above about 50%;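 further: promastigotes grown with compound for 44 hours at 28 °C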
UPR CHOP act: activators of apoptotic arm of unfolded protein response (CHOP); activation, % at 10 µM; 0.34% of 330,000 active; CHO-CHOP luciferase reporter, UPR activation, luminescence; percent of tunicamycin response over DMSO baseline; AID 449763;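 active means at 10 µM dose, activation of 40% or more, normalized to positive control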
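Assay system: CHO-CHOP cells, stable luciferase reporter of PERK-eIF2a-CHOP signalling / Buffer or medium: F12 plus 10% serum / Compound dosing: one dose, 10 µM in 0.5% DMSO / Times: 6 h compound treatment, 37 °C / Technique: luciferase luminescence / Read-out: % reporter activation, DMSO baseline versus tunicamycin full activation / Benchmarks: tunicamycin and DMSO controls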
CHOP inh: inhibitors of CHOP induction in ER stress response. inhibition, % at 10 µM. CHO-K1 CHOP-promoter luciferase, tunicamycin-induced, 15-18 h. 3.8% of 220,000 active. AID 2732;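 active means compounds that reduced the stress-induced luciferase reporter signal by more than about 70% of percent inhibition, limit read from the data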
Dynein cargo inh: blocks dynein driven cargo transport along microtubules; 0.47% of 220,000 active; z-score, hits read low; 3617.4 mouse cells, GR-EGFP nuclear translocation imaging; test concentration mostly 20 µM; stimulated with dexamethasone, 1 µM; hits give low values;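 active means plate z-score of nuclear minus cytoplasmic receptor signal below a set negative limit, without overly bright fluorescence or cell loss, cut at about -3.5 in these data, passing the limit was not always enough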;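 further: z-score of nuclear minus cytoplasmic ring GR-EGFP intensity difference per well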
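medium = tetracycline-free induction medium containing charcoal-stripped FBS | probe or stimulus = dexamethasone, 1.0 µM final | timing = 48 h induction, then 1 h compound, then 30 min agonist, 37 °C | detection = automated 10x imaging of fixed Hoechst-stained cells | read-out basis = nuclear versus cytoplasmic GR-EGFP signal, averaged per well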
T cruzi inh: blocks replication of Trypanosoma cruzi | inhibition, % (test concentration not listed) | 1.4% of 300,000 active | T. cruzi beta-gal in NIH3T3, luminescence, 90 h;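 active means mean inhibition across valid replicates above about 55%, limit read from the data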;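 further: signal also drops with host cell toxicity which is not excluded here; higher percent means less beta-gal luminescence so fewer parasites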
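Material: NIH/3T3 host cells with β-galactosidase reporter T. cruzi; Input: 5,000 host fibroblasts per well; Medium: DMEM, 2% fetal bovine serum; Compound: 50 nL DMSO compound solution per well; Schedule: 3 h host attachment, then at least 90 h co-culture; Detection: luminescent β-galactosidase signal after 60 min lysis.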
Of the large screens only hits and unclear results are named; the others gave an inactive call. This excerpt belongs to a sample that is enriched for hits.

CCCCOc1ccc(OCCCN2CCOCC2)cc1	Lmaj promast 99.8
Cc1cc(C)c2cc(CN(Cc3nnnn3C3CCCCC3)CC3CCCO3)c(=O)[nH]c2c1 (configuration not stated)	Lmaj promast 99, CHOP inh 71
Cc1ccc(CNC(=O)C2CCC(=O)N2C(C)C)cc1 (configuration not stated)	none (no result: Lmaj promast, CHOP inh, Dynein cargo inh)
CC(OC(=O)CCCN=C1NS(=O)(=O)c2ccccc21)C(=O)Nc1ccccc1[N+](=O)[O-] (configuration not stated)	none (no result: Lmaj promast, CHOP inh, Dynein cargo inh)
OC1CCN(Cc2cccc(Oc3ccccc3)c2)CC1	Lmaj promast 100, T cruzi inh 68
CNc1nc(C)c([N+](=O)[O-])c(Nc2ccc(OC)cc2)n1	none (no result: Lmaj promast, CHOP inh, Dynein cargo inh)
OCCN1CCN(c2ncnc3c2c(-c2ccccc2)cn3-c2ccc(Br)cc2)CC1	none
CCC(c1nnnn1Cc1ccco1)N(CCc1ccccc1)Cc1cc2cc(C)ccc2[nH]c1=O (configuration not stated)	none (no result: Lmaj promast, CHOP inh, Dynein cargo inh)
CC(=O)NCCC(=O)Nc1nc(-c2ccc3ccccc3c2)cs1	T cruzi inh 60 (no result: Lmaj promast, CHOP inh, Dynein cargo inh)
CSc1cccc(NC(=O)CCCn2c(=O)c3cccn3c3cccnc32)c1	none (no result: Lmaj promast, CHOP inh, Dynein cargo inh)
CN(Cc1nc2ccccc2c(=O)[nH]1)C(=O)c1cc(C2CC2)nn1-c1ccccc1	none (no result: Lmaj promast, CHOP inh, Dynein cargo inh, T cruzi inh)
Cc1ccc(NC(=S)NC2CCCC2)c(C)c1	none (no result: Lmaj promast, CHOP inh, Dynein cargo inh)
C/C(=N\NC(=O)c1ccc(-n2cnnn2)cc1)c1ccc(C)cc1	none (no result: Lmaj promast, CHOP inh, Dynein cargo inh, T cruzi inh)
CC1=NN(c2ccccc2)C(=O)/C1=C\c1ccc(Br)s1	Lmaj promast 54
C/C(Cn1nnc([N+](=O)[O-])n1)=N\NC(=O)c1ccccc1	Lmaj promast 84
OC1(c2cccc(C(F)(F)F)c2)CCN(c2ncnc3c2[nH]c2ccccc23)CC1	Lmaj promast 98, CHOP inh 71
COc1ccc(OCc2ccc(/C=N\NC(=O)c3sccc3C)o2)cc1	none (no result: Lmaj promast, CHOP inh, Dynein cargo inh, T cruzi inh)
COc1cc(/C=C2/C(=O)N(c3ccccc3)N=C2C)ccc1OS(=O)(=O)c1ccccc1	Lmaj promast 87
O=C(NCCCN1CCc2ccccc2C1)Nc1ccc(Br)cc1	Lmaj promast 95.0
COCCn1cnc2c1c(=O)n(CC(=O)NC(=O)NC(C)(C)C)c(=O)n2Cc1ccccc1	none (no result: UPR XBP1 act, Lmaj promast, UPR CHOP act, CHOP inh, Dynein cargo inh)
CSc1ccccc1NC(=O)CSc1nnnn1-c1ccccc1SC	Lmaj promast 67
COc1ccc(C2(CNC(=O)c3ccc(OC)c([N+](=O)[O-])c3)CCCCC2)cc1OC	Lmaj promast 87
COCCn1c(C)cc(C(=O)COC(=O)/C=C/c2ccc(OC)cc2OC)c1C	none (no result: Lmaj promast, CHOP inh, Dynein cargo inh, T cruzi inh)
COc1ccc(S(=O)(=O)Nc2cccc3c2O[C@H](CN(C)C(=O)Nc2ccccc2)[C@@H](C)CN([C@H](C)CO)C3=O)cc1	none (no result: Lmaj promast, CHOP inh, Dynein cargo inh, T cruzi inh)
CCN(CC)CCN(C(=O)c1ccc(S(=O)(=O)N2CCCCC2)cc1)c1nc2cc3c(cc2s1)OCO3	T cruzi inh 63
CCc1cc(C(=O)NC2CCCN(Cc3ccccc3F)C2)n(C)n1 (configuration not stated)	none (no result: Lmaj promast, CHOP inh, Dynein cargo inh)
CC(=O)N1CCN(C(=S)Nc2ccc(SC(F)F)cc2)CC1	none
O=C(CSc1nnc(Cc2ccccc2)o1)Nc1ccc(N2CCOCC2)cc1	none (no result: Lmaj promast, CHOP inh, Dynein cargo inh, T cruzi inh)
COc1ccc(C(=O)Nc2ccccc2C(=O)NCc2cccnc2)cc1	none (no result: Lmaj promast, CHOP inh, Dynein cargo inh)
Cc1c(C(=O)Nc2ccc3c(c2)OCCO3)sc2ncnc(N3CCCCC3C)c12 (configuration not stated)	none (no result: Lmaj promast, CHOP inh, Dynein cargo inh)
COc1ccc(C(=O)Nc2ccc(S(=O)(=O)N3CCCCC3C)cc2)c(OC)c1OC (configuration not stated)	Lmaj promast 61
CC1=[N+](C)c2c(ccc3cccnc23)C1(C)C	Lmaj promast 98, CHOP inh 75 (no result: UPR XBP1 act, UPR CHOP act, T cruzi inh)
C=CCOCCN(CC)CC	none (no result: UPR XBP1 act, Lmaj promast, UPR CHOP act)
O=C(CCCNC(=O)c1ccc(Cl)cc1)NCc1ccccc1F	none (no result: Lmaj promast, CHOP inh, Dynein cargo inh)
Cc1cc(C(=O)CN2C(=O)C(=O)N(Cc3ccccc3)C2=O)c(C)n1-c1ccccc1F	none
Cc1ccc(NC(=O)Cn2nnc(C(=O)NCc3ccc(Cl)cc3)c2N)cc1F	none (no result: Lmaj promast, CHOP inh, Dynein cargo inh)
CCOC(=O)c1ccc(NC(=O)CSc2nc3c(c(=O)n2CC)SC(C)C3)cc1 (configuration not stated)	Lmaj promast 53.1
Oc1c(N=NC(=S)Nc2ccccc2F)c2ccccc2n1Cc1ccc(F)cc1	Lmaj promast 90.7, T cruzi inh 66.5
Cc1cc(Oc2ccccc2)nc(-c2ccccc2)n1	CHOP inh 77.9
CCCc1cc(=O)oc2c(CN3CCN(C)CC3)c(O)ccc12	none (no result: Lmaj promast, CHOP inh, Dynein cargo inh)
Cc1ccc2cc(CN(CC3CCCO3)C(=O)C(C)C)c(=O)[nH]c2c1 (configuration not stated)	none
Cc1cccc(-n2nc3c([n+]2[O-])CCc2nonc2-3)c1C	none
Cc1cnc(NC(=O)c2cc3c(C)nn(-c4ccccc4)c3s2)s1	CHOP inh 86
O=C1C2CCCCC2C(=O)N1c1ccc(NC2CCCCC2)c([N+](=O)[O-])c1 (configuration not stated)	Lmaj promast 52
Nc1ccccc1C(=O)N1O[C@@H]2C=C[C@H]1CC2	none (no result: Lmaj promast, CHOP inh, Dynein cargo inh, T cruzi inh)
OCCN1CCN(Cc2cccc(Oc3ccc(Cl)cc3)c2)CC1	Lmaj promast 99, T cruzi inh 61
CCCCOc1ccc(C(O)(CCC)CCN2CCOCC2)cc1 (configuration not stated)	none
CCc1ccccc1C1=CC(=O)C[C@H](c2ccc(OC)cc2)C1	none (no result: Lmaj promast, CHOP inh, Dynein cargo inh, T cruzi inh)
Cc1cccc(C)c1OCc1nc2ccccc2c(=O)n1/N=C/c1c[nH]c2ccccc12	Lmaj promast 96, CHOP inh 85, T cruzi inh 69
COc1ccc(NC(=O)Cn2nnc(C(=O)NCc3ccc(C)cc3)c2N)cc1OC	none (no result: Lmaj promast, CHOP inh, Dynein cargo inh)
CSc1ncccc1C(=O)Nc1nccs1	none (no result: Lmaj promast, CHOP inh, Dynein cargo inh)
Cc1ccc2[nH]c(=O)c(CN(Cc3ccc4c(c3)OCO4)Cc3nnnn3C3CCCC3)cc2c1	Lmaj promast 63.7, CHOP inh 72.3
C=CCn1c(SCc2ccc(C(=O)OC)cc2)nnc1-c1sc(N)nc1C	none
O=[N+]([O-])c1cccc(S(=O)(=O)N2CCC(c3nc(-c4ccncc4)no3)CC2)c1	T cruzi inh 60.6
O=C(NCc1ccccc1)N1CCOCC1	none (no result: Lmaj promast)
CC(C)CCN1CCN(CC(c2ccccc2)c2ccccc2)CC1CCO (configuration not stated)	Lmaj promast 91
Cn1c(=O)oc2cc(S(=O)(=O)NCCC(=O)N3CC=C(c4ccccc4)CC3)ccc21	none
COc1ccc(-c2[nH]c(-c3ccc4c(c3)OCO4)nc2-c2ccccc2)cc1	Lmaj promast 64.8
COc1ccc(-c2csc(NC(=S)NC(=O)c3ccco3)n2)cc1Br	none (no result: Lmaj promast, CHOP inh, Dynein cargo inh)
O=C(CSc1ccccc1)N(c1ccc(Br)cc1)c1nccs1	Lmaj promast 67.2
COc1cc(/C=C/C(=O)N2CC(C)OC(C)C2)cc(OC)c1OC (configuration not stated)	none (no result: Lmaj promast, CHOP inh, Dynein cargo inh)
